Measured values from ChEMBL document CHEMBL4184298, “Development of Potent Inhibitors of Receptor Tyrosine Kinases by Ligand-Based Drug Design and Target-Biased Phenotypic Screening” (J Med Chem, 2018).
Activity calls are given as the source filed them. The calls are words filed in the database; no cut-off is given here.

How the values were obtained:
[1] = target: T1, Tyrosine-protein kinase Mer (Homo sapiens, UniProt Q12866); test: Inhibition of wild-type human partial length MER (R557 to L884 residues) expressed in bacterial expression system using poly [Glu, Try] 4:1 as substrate in presence of [gamma-33P]ATP
T1 sequence (Q12866 whole entry): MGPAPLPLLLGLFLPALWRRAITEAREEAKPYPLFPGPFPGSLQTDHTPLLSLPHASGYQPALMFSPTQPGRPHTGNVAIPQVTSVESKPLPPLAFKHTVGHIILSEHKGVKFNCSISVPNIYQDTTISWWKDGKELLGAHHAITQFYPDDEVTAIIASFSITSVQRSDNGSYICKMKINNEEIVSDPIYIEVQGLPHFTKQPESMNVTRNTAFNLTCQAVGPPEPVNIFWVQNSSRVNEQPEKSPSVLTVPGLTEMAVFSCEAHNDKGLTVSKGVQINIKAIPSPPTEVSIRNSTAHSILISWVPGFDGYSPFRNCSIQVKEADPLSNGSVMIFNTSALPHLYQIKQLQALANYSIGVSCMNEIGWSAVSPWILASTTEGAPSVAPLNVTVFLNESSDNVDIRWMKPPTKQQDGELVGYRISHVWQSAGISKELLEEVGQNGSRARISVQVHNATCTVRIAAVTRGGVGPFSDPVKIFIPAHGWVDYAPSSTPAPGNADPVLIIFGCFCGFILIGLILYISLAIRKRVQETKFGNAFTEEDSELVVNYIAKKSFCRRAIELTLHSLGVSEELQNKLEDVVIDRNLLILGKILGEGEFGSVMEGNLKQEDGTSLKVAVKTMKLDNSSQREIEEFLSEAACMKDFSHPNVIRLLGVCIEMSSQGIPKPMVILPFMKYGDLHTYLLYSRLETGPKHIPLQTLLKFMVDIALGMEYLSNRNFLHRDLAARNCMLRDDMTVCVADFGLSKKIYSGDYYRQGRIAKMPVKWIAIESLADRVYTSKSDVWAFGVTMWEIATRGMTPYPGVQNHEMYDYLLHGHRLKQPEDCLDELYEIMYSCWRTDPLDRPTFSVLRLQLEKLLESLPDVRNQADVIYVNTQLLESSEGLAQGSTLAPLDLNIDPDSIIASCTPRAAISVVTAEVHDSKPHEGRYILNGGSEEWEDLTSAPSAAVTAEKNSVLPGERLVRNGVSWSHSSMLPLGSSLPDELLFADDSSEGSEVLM

[2] = target: Vascular endothelial growth factor receptor 2 (Homo sapiens, UniProt P35968); test: Inhibition of wild-type human partial length VEGFR2 (R787 to P1253 residues) expressed in mammalian expression system using poly [Glu, Try] 4:1 as substrate in presence of [gamma-33P]ATP
Aurora kinase A = target: T2, Aurora kinase A (Homo sapiens, UniProt O14965); test: Inhibition of human partial length Aurora A (E122 to K401 residues) expressed in mammalian expression system using poly [Glu, Try] 4:1 as substrate in presence of [gamma-33P]ATP
T2 sequence (O14965 whole entry): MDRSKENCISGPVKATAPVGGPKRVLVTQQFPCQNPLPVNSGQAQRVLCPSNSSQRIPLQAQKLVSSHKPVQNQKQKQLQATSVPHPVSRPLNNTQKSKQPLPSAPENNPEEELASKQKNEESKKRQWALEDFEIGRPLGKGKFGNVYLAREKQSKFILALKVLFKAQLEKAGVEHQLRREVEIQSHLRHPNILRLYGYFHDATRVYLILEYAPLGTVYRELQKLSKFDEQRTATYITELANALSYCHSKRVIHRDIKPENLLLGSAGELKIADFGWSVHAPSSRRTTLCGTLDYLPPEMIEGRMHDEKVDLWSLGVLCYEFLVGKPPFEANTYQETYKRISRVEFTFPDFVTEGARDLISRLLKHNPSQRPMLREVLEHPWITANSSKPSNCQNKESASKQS
Outline: (§1)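 Radiometric assay on recombinant kinase: ³³P incorporation into the kinase substrate was measured and activity was expressed relative to a DMSO control.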

[3] = target: Proto-oncogene tyrosine-protein kinase Src (Homo sapiens, UniProt P12931); test: Inhibition of wild-type human partial length SRC (L240 to L536 residues) expressed in bacterial expression system using poly [Glu, Try] 4:1 as substrate in presence of [gamma-33P]ATP
[4] = target: T3, Tyrosine-protein kinase receptor UFO (Homo sapiens, UniProt P30530); test: Inhibition of wild-type human partial length AXL (R497 to Y821 residues) expressed in bacterial expression system using poly [Glu, Try] 4:1 as substrate in presence of [gamma-33P]ATP
T3 sequence (P30530 whole entry): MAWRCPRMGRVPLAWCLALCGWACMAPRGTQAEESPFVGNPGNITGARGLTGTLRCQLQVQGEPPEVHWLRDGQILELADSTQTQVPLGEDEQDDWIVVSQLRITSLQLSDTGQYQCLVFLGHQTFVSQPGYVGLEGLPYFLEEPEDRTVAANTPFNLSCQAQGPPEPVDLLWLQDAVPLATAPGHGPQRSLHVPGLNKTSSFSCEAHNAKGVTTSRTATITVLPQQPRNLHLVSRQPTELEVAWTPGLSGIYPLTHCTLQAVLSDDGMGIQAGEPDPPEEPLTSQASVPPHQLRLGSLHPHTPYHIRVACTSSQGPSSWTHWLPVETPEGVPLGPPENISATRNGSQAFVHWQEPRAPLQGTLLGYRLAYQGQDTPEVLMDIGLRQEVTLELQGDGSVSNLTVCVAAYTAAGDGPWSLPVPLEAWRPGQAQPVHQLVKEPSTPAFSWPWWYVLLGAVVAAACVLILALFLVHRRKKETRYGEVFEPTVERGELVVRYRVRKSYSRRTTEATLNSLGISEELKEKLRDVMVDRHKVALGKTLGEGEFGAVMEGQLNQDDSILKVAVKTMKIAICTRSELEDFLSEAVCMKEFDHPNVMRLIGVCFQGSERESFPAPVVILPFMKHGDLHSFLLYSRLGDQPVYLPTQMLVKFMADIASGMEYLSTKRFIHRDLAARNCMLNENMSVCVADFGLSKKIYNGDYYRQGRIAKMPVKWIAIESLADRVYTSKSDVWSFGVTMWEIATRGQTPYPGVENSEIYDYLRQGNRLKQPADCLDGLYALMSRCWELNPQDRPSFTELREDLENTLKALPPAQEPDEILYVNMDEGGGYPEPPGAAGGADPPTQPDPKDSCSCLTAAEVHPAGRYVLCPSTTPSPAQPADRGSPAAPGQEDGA

Mus musculus = organism: Mus musculus; test: (§2) Antiproliferative activity against mouse AXL-positive Breast cancer cells after 5 days by PrestoBlue assay; format: functional
Outline: (§3)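 Cell proliferation: AXL+ cells were exposed to 8-point half-log dilutions (0.03–100 μM). Viability was read with PrestoBlue reagent on day 5.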

MOLM-13 = test: Antiproliferative activity against human MOLM13 cells after 5 days by PrestoBlue assay; format: functional, cell-based
[5] = target: Epithelial discoidin domain-containing receptor 1 (Homo sapiens, UniProt Q08345); test: Inhibition of wild-type human partial length DDR1 (R565 to V876 residues) expressed in bacterial expression system using poly [Glu, Try] 4:1 as substrate in presence of [gamma-33P]ATP; outline: as §1
[6] = as §2; format: functional; details: 120 h; outline: as §3

Sequence of Proto-oncogene tyrosine-protein kinase Src (P12931 2-536 limits assumed): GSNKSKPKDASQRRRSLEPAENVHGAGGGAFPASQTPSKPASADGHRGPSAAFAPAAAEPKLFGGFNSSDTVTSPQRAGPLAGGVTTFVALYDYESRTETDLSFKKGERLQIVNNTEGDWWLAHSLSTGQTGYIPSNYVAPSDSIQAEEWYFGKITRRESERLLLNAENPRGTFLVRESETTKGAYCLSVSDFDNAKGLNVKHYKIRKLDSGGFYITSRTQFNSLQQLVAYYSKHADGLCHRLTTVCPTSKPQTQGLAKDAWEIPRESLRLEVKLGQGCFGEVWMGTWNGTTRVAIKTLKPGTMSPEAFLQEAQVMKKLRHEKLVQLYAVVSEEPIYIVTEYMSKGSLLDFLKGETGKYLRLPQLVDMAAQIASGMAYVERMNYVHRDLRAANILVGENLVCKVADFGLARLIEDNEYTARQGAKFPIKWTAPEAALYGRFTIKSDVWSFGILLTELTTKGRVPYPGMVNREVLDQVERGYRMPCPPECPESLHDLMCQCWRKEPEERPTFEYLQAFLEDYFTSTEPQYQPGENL
Sequence of Vascular endothelial growth factor receptor 2 (P35968 whole entry, the tested form may be a part): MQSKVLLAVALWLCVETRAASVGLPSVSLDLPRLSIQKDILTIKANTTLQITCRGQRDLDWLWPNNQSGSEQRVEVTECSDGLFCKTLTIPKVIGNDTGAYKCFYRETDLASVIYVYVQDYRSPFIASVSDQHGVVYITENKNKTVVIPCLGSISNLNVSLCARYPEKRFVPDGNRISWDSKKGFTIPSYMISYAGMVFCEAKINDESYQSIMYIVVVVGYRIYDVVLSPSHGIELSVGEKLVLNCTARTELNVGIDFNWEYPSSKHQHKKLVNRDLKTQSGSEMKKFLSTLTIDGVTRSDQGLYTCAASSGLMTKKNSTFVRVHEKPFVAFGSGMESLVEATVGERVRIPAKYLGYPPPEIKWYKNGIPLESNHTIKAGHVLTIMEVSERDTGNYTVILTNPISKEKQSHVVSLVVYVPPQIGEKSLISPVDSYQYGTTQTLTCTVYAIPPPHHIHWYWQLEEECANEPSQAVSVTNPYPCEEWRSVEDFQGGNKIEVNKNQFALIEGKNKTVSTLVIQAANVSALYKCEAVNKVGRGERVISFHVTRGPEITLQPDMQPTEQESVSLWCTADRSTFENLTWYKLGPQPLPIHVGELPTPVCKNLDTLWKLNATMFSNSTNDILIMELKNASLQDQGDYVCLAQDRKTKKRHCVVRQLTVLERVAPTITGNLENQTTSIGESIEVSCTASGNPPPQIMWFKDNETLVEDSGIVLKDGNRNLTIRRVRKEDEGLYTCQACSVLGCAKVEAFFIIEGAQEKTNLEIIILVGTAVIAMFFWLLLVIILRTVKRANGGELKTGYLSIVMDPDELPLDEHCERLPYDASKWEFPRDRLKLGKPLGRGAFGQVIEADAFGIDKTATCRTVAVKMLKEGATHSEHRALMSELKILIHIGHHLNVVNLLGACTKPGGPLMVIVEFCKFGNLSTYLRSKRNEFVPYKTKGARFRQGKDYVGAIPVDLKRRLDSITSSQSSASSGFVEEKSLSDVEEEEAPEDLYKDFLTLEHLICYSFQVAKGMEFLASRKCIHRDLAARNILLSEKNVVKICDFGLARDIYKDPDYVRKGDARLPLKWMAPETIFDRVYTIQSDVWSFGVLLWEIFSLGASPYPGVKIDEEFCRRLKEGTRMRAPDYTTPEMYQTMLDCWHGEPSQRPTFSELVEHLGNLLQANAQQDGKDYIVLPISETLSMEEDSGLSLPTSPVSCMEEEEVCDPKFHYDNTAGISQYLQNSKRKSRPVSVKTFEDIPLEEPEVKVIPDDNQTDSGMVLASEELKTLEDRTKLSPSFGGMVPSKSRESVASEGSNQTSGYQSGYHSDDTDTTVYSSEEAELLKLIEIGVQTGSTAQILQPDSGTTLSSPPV
Sequence of Epithelial discoidin domain-containing receptor 1 (Q08345 whole entry, the tested form may be a part): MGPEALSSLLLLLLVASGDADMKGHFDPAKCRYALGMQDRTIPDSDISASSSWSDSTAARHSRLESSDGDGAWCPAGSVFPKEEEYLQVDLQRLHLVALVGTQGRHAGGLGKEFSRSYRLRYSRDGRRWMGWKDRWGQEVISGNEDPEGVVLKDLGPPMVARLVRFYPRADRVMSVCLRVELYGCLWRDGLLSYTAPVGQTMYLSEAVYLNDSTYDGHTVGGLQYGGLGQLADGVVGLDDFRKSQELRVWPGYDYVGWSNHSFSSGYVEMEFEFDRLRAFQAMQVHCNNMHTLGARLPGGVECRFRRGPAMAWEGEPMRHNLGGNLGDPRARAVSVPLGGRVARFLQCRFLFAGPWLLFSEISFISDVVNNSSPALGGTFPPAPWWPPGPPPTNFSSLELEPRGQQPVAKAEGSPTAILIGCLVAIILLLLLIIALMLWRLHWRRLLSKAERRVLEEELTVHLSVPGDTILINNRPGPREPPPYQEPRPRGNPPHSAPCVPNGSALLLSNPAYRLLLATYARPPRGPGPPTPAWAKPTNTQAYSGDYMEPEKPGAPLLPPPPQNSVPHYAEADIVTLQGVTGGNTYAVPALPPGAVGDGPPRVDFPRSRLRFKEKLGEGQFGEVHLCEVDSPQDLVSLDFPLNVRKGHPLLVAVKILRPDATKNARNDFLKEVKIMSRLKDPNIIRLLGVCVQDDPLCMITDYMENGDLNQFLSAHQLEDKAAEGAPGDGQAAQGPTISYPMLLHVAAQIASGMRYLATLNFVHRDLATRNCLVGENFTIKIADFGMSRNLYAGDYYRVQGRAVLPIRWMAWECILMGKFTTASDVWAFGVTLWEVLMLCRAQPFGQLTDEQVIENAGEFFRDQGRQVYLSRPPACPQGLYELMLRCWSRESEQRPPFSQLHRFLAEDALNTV

SMILES: CNc1ncc2c(-c3ccc(N4CCN(C(=O)C(C)(C)C)CC4)nc3)nn(CC3CCCC3)c2n1
- IC50 [1]: > 10000 nM
- IC50 [2]: > 10000 nM
- IC50 (Aurora kinase A): 610 nM
- IC50 [3]: > 10000 nM
- IC50 [4]: 7200 nM

SMILES: CNc1ncc2c(-c3ccc(N4CCN(C)CC4)nc3)nn(Cc3cn(Cc4ccccc4)nn3)c2n1
- IC50 [1]: 2000 nM
- IC50 [2]: 7600 nM
- IC50 (Aurora kinase A): 730 nM
- Activity (Mus musculus): inactive
- IC50 [3]: 8300 nM
- IC50 [4]: 380 nM

SMILES: CCN1CCN(c2ccc(-c3nn(CC4CCCC4)c4nc(NC)ncc34)cn2)CC1
- IC50 [1]: 2500 nM
- IC50 [2]: 1900 nM
- IC50 (Aurora kinase A): 280 nM
- IC50 [3]: 3600 nM
- IC50 [4]: 260 nM

SMILES: CNc1ncc2c(-c3ccc(N4CCN(C)CC4)nc3)nn(CC3CCCC3)c2n1
- IC50 [1]: 480 nM
- Activity (MOLM-13): Active
- IC50 [2]: 400 nM
- IC50 [5]: 100 nM
- IC50 (Aurora kinase A): 30 nM
- IC50 [3]: 800 nM
- IC50 [4]: 70 nM

SMILES: CNc1ncc2c(-c3ccc(N4CCNCC4)nc3)nn(Cc3cn(-c4ccsc4C(=O)OC)nn3)c2n1
- IC50 [1]: 8900 nM
- IC50 [2]: > 10000 nM
- IC50 (Aurora kinase A): 790 nM
- Activity (Mus musculus): Active
- IC50 [3]: > 10000 nM
- IC50 [4]: 780 nM

SMILES: CNc1ncc2c(-c3ccc(N4CCNCC4)cc3)nn(Cc3cn(Cc4ccccc4)nn3)c2n1
- IC50 [1]: > 10000 nM
- IC50 [2]: > 10000 nM
- IC50 (Aurora kinase A): > 10000 nM
- Activity (Mus musculus): inactive
- IC50 [3]: > 10000 nM
- IC50 [4]: > 10000 nM

SMILES: CNc1ncc2c(-c3ccc(N4CCNCC4)nc3)nn(CC3OCCO3)c2n1
- IC50 [1]: 6200 nM
- IC50 [2]: 4500 nM
- IC50 (Aurora kinase A): 660 nM
- EC50 [6]: ≤ 10000 nM
- IC50 [3]: 890 nM
- IC50 [4]: 530 nM

SMILES: CCN1CCN(c2ccc(-c3nn(Cc4cn(Cc5ccccc5)nn4)c4nc(NC)ncc34)cn2)CC1
- IC50 [1]: > 10000 nM
- IC50 [2]: 7700 nM
- IC50 (Aurora kinase A): > 10000 nM
- Activity (Mus musculus): inactive
- IC50 [3]: > 10000 nM
- IC50 [4]: > 10000 nM

SMILES: CNc1ncc2c(-c3ccc(OC)cc3)nn(CC3OCCO3)c2n1
- IC50 [1]: 8700 nM
- IC50 [2]: 7500 nM
- IC50 (Aurora kinase A): 560 nM
- EC50 [6]: ≤ 10000 nM
- IC50 [3]: 7200 nM
- IC50 [4]: 1300 nM

SMILES: Nc1nc(Nc2ccc3c(c2)CC[C@@H](N2CCCC2)CC3)nn1-c1cc2c(nn1)-c1ccccc1CCC2 [BEMCENTINIB]
- Activity (MOLM-13): Active
- IC50 [5]: 20 nM
- IC50 (Aurora kinase A): 26 nM

SMILES: CNc1ncc2c(-c3ccc(N4CCNCC4)nc3)nn(CC3CCCC3)c2n1
- IC50 [1]: 640 nM
- IC50 [2]: 690 nM
- IC50 (Aurora kinase A): 160 nM
- EC50 [6]: 830 nM
- IC50 [3]: 1100 nM
- IC50 [4]: 120 nM

SMILES: CNc1ncc2c(-c3ccc(N4CCN(C(=O)C(C)(C)C)CC4)nc3)nn(Cc3cn(Cc4ccccc4)nn3)c2n1
- IC50 [1]: 5400 nM
- IC50 [2]: > 10000 nM
- IC50 (Aurora kinase A): 840 nM
- Activity (Mus musculus): inactive
- IC50 [3]: > 10000 nM
- IC50 [4]: 760 nM
